Our source for the Activity and inhibition values is ChEMBL document CHEMBL1148178, “Dicranin, an antimicrobial and 15-lipoxygenase inhibitor from the moss Dicranum scoparium” (1993).

Molecules are shown by their SMILES. The source made the active and inactive calls. No cut-off for these calls is given here.

One may read the inhibition as the change of the read-out against control, counted positive when it falls. High values mean a strong effect, low ones a weak effect.

One assay deals with Staphylococcus aureus. As to the kind of experiment: Antibacterial activity against Staphylococcus aureus T-AQ 49/YF29 after 24 hrs by disk diffusion assay. The format is functional, organism-based. A digest of the protocol:
(§1)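 Sterile 6 mm filter-paper disc bearing sample set in the centre of a Petri dish of 15 ml plate count agar. Overlaid with 3 ml soft nutrient agar (nutrient broth + 0.7% agar) seeded with 1% of a 16–18 h culture of the test strain. Read-out is the diameter of the growth-free zone around the disc.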

The test system of the next assay is Enterococcus faecalis. As to the kind of experiment: Antibacterial activity against Streptococcus faecalis NCIB 775 after 24 hrs by disk diffusion assay. The format is functional, organism-based. The gist of the method: as §1
(In general: A growth-free zone around the sample is the usual read-out of agar diffusion tests.)

For the next assay, the system named is Salmonella typhimurium. As to the kind of experiment: Antibacterial activity against Salmonella Typhimurium NCIB 10248 after 24 hrs by disk diffusion assay. The format is functional, organism-based. The following applies: Salmonella enterica subsp. enterica serovar Typhimurium. The gist of the method:
as §1

The next assay deals with Pseudomonas putida. As to the kind of experiment: Antibacterial activity against Pseudomonas putida T-AQ 18/YF18 after 24 hrs by disk diffusion assay. The format is functional, organism-based. A digest of the protocol: as §1
The next assay deals with Escherichia coli. As to the kind of experiment: Antibacterial activity against Escherichia coli B74-1 after 24 hrs by disk diffusion assay. Type of assay: functional, organism-based. The gist of the method:
as §1

The next assay deals with Pseudomonas aeruginosa. The assay can be described thus: Antibacterial activity against Pseudomonas aeruginosa ATCC 10145 after 24 hrs by disk diffusion assay. Type of assay: functional, organism-based. The gist of the method:
as §1

In assay [1] the test system is Geobacillus stearothermophilus. As to the kind of experiment: Antibacterial activity against Bacillus stearothermophilus NCA 1518 after 24 hrs by disk diffusion assay. The format is functional, organism-based. A digest of the protocol: as §1
The next assay has as its system Bacillus cereus. As to the kind of experiment: Antibacterial activity against Bacillus cereus NCIB 3329 after 24 hrs by disk diffusion assay. Type of assay: functional, organism-based. A digest of the protocol:
as §1

The next assay has as its system Bacillus subtilis. As to the kind of experiment: Antibacterial activity against Bacillus subtilis NCIB 3610 after 24 hrs by disk diffusion assay. Type of assay: functional, organism-based. A digest of the protocol:
as §1

Another assay deals with Glycine max. The assay can be described thus: Inhibition of soybean 15-LOX at 4 uM. The gist of the method: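 15-lipoxygenase assay run by a literature method with arachidonic acid (40 μM) as substrate.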

With `CC/C=C\C/C=C\C/C=C\C/C=C\CCCCC(=O)O`, the outcome in the assay with Staphylococcus aureus, in the assay on Enterococcus faecalis, with Salmonella typhimurium, in the assay with Pseudomonas putida, in the assay with Escherichia coli and with Pseudomonas aeruginosa was Active. Moreover, the outcome (in [1]; in the assay on Bacillus cereus; in the assay with Bacillus subtilis) was Active.
In turn, `CCCCCC#CCC#CCC#CCC#CCCCC(=O)O` registered an inhibition in the assay on Glycine max of 95%.
